The values below come from ChEMBL document CHEMBL1124390, “Synthesis and antiviral activity of phosphonoacetic and phosphonoformic acid esters of 5-bromo-2'-deoxyuridine and related pyrimidine nucleosides and acyclonucleosides” (1989).

Assay type in all cases: functional
The subject of assay [1] is Human alphaherpesvirus 1. The assay is described as follows: Concentration required to reduce the number of viral plaques […] cell monolayers of herpes simplex virus type 1. The essentials: (§1)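 Plaque-reduction assay on Vero monkey kidney cells grown in DMEM + 10% v/v newborn bovine serum. HSV-1 strain HFEM or HSV-2 strain 3345, 50 pfu in duplicate, adsorbed at 4 °C to drained monolayers. Serum-free medium with carboxymethylcellulose plus compound dilution series added; 3 days at 37 °C. Formaldehyde fixation, Giemsa stain; ID50 interpolated from plotted results.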

The test system of assay [2] is Human alphaherpesvirus 2. The assay is described as follows: Concentration required to reduce the number of viral plaques […] cell monolayers of herpes simplex virus type 2. The method in brief:
as §1

The test system of assay [3] is Human alphaherpesvirus 1. The assay is described as follows: Concentration required to protect 50% of mice against a systemic infection of HSV-1. The essentials: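 Swiss albino mice (9-12 g) given test substance 0.5 mL ip at -24, 0 and +24 h relative to infection (three treatments); controls got 0.5 mL water ip on the same schedule. Infection ip with approx 10x LD50 of HSV-1. Survivors counted on day 21; PD50 derived by Reed-Muench method.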

Each structure is given as a SMILES string. Some results are limits rather than exact numbers.

As to `Cc1cn([C@@H]2O[C@H](CO)[C@@H](O)[C@@H]2O)c(=O)[nH]c1=O`, the ID50 in assay [1] was 10 µM; in assay [2], 19 µM.
For `Nc1nc(O)c2ncn(COCCOP(=O)(O)CC(=O)O)c2n1`, in that order: 1800 µM and 1500 µM.
In assay [3], `Nc1ncnc2c1ncn2[C@@H]1O[C@H](COP(=O)(O)CC(=O)O)[C@@H](O)[C@@H]1O` returned a PD50 of 0.53 mM/kg. Moreover, the ID50 in assay [1] and in assay [2] was above 2000 µM each time.
As to `Nc1ncnc2c1ncn2[C@@H]1O[C@H](COP(=O)(O)CC(=O)O)[C@@H](O)[C@H]1O`, the PD50 in assay [3] worked out at 0.4 mM/kg. This molecule also came in with an ID50 in assay [1] of 580 µM.
For `C=Cc1cn([C@H]2C[C@H](O)[C@@H](CO)O2)c(=O)[nH]c1=O`, the ID50 in assay [1] is 0.8 µM; in assay [2], 2 µM.
For `C#Cc1cn([C@H]2C[C@H](O)[C@@H](CO)O2)c(=O)[nH]c1=O` the same measures were 11 µM and 11 µM.
For `O=c1[nH]c(=O)n([C@@H]2O[C@H](CO)[C@@H](O)[C@@H]2O)cc1Br`, in that order: 5 µM and 5.9 µM.
Turning to `O=C(CP(=O)(O)O)OC[C@H]1O[C@@H](n2cc(Br)c(=O)[nH]c2=O)C[C@@H]1O`, the ID50 worked out at 12 µM in assay [1] and 7.4 µM in assay [2].
For `O=C(O)CP(=O)(O)OC[C@H]1O[C@@H](n2cc(/C=C/Br)c(=O)[nH]c2=O)C[C@@H]1O` the same measures were 2.7 µM and 1000 µM.
For `C#Cc1cn([C@H]2C[C@H](O)[C@@H](COP(=O)(O)CC(=O)O)O2)c(=O)[nH]c1=O` the same measures were above 200 µM and above 200 µM.
Regarding `O=C(O)P(=O)(O)OC[C@H]1O[C@@H](n2cc(Br)c(=O)[nH]c2=O)C[C@@H]1O`, the ID50 in assay [1] came to 4.6 µM; in assay [2], 0.44 µM.
Consider `Nc1ncnc2c1ncn2[C@H]1C[C@H](O)[C@@H](COP(=O)(O)CC(=O)O)O1`, for which, in assay [3], the PD50 turned out to be 1.05 mM/kg. In addition, the ID50 in assay [1] and in assay [2] was above 2000 µM each time.
In assay [3], `O=C(O)CP(=O)(O)OC[C@H]1O[C@@H](n2cc(I)c(=O)[nH]c2=O)C[C@@H]1O` registered a PD50 of 0.21 mM/kg. Besides, the ID50 in assay [1] amounted to 40 µM; in assay [2], 10 µM.
Take `Nc1nc(=O)n([C@H]2C[C@H](O)[C@@H](COP(=O)(O)CC(=O)O)O2)cc1Br`: the figures for the ID50 in assay [1] and in assay [2] were 72 µM and 15 µM, respectively.
For `C=Cc1cn([C@H]2C[C@H](O)[C@@H](COP(=O)(O)CC(=O)O)O2)c(=O)[nH]c1=O`, in that order: 14 µM and 50 µM.
For the molecule `Cc1cn([C@H]2C[C@H](O)[C@@H](COP(=O)(O)CC(=O)O)O2)c(=O)[nH]c1=O`, in assay [3], the PD50 stood at 0.45 mM/kg. Besides, the ID50 in assay [1] came out at 400 µM; in assay [2] it was 160 µM.
For `O=C(O)CP(=O)(O)OC[C@H]1O[C@@H](n2cc(Br)c(=O)[nH]c2=O)C[C@@H]1O` the same measures were 0.2 mM/kg, 16 µM and 1.2 µM.
For the molecule `CCc1cn([C@H]2C[C@H](O)[C@@H](COP(=O)(O)CC(=O)O)O2)c(=O)[nH]c1=O`, the ID50 came out at 300 µM in assay [1] and 700 µM in assay [2].
For `Nc1ncc([C@@H]2O[C@H](COP(=O)(O)CC(=O)O)[C@@H](O)[C@H]2O)c(=O)[nH]1`, in that order: 780 µM and 770 µM.
For `Nc1nc(=O)n([C@H]2C[C@H](O)[C@@H](CO)O2)cc1Br`, in that order: 1.5 µM and 0.15 µM.
In assay [3], `Nc1nc(O)c2ncn(C3O[C@H](COP(=O)(O)CC(=O)O)[C@@H](O)[C@H]3O)c2n1` (stereo partly specified) displayed a PD50 of 0.36 mM/kg. The ID50 in assay [1] and in assay [2] was above 2000 µM throughout.
As for `CC(=O)c1cn(C2O[C@H](COP(=O)(O)CC(=O)O)[C@@H](O)[C@@H]2O)c(=O)[nH]c1=O` (stereo partly specified), the ID50 in assay [1] and in assay [2] was above 2000 µM throughout.
In the case of `O=C(O)CP(=O)(O)OC[C@H]1OC(n2cc(I)c(=O)[nH]c2=O)[C@@H](O)[C@@H]1O` (stereo partly specified), the ID50 in assay [1] and in assay [2] was above 2000 µM throughout.
With `Cc1cn(C2O[C@H](COP(=O)(O)CC(=O)O)[C@@H](O)[C@@H]2O)c(=O)[nH]c1=O` (stereo partly specified), the ID50 in assay [1] and in assay [2] was above 2000 µM in each case.
As to `Nc1ccn(C2O[C@H](COP(=O)(O)CC(=O)O)[C@@H](O)[C@H]2O)c(=O)n1` (stereo partly specified), the ID50 in assay [1] came to 1600 µM; in assay [2], 1200 µM.
For `O=c1[nH]c(=O)n(C2O[C@H](CO)[C@@H](O)[C@@H]2O)cc1I` (stereo partly specified) the same measures were 13 µM and 60 µM.
On to `O=C(O)CP(=O)(O)OC[C@H]1OC(n2ccc(=O)[nH]c2=O)[C@H](O)[C@@H]1O` (stereo partly specified), for which the PD50 in assay [3] worked out at 0.31 mM/kg. Also, the ID50 in assay [1] stood at 300 µM.
`O=C(O)CP(=O)(O)OC[C@H]1OC(n2cc(Br)c(=O)[nH]c2=O)[C@@H](O)[C@@H]1O` (stereo partly specified): the ID50 in assay [1] and in assay [2] was above 2000 µM in each case.
Regarding `C=Cc1cn(C2O[C@H](COP(=O)(O)CC(=O)O)[C@@H](O)[C@@H]2O)c(=O)[nH]c1=O` (stereo partly specified), the ID50 in assay [1] and in assay [2] was above 2000 µM in each case.
For `Nc1nc2c(ncn2COCCO)c(=O)[nH]1` [ACYCLOVIR], the ID50 in assay [1] was determined as 1.3 µM; in assay [2] it was 2.2 µM.
For `O=c1[nH]c(=O)n([C@H]2C[C@H](O)[C@@H](CO)O2)cc1/C=C/Br` [BRIVUDINE] the same measures were 0.6 µM and 4.2 µM.
For `O=c1[nH]c(=O)n([C@H]2C[C@H](O)[C@@H](CO)O2)cc1Br` [BROXURIDINE], in that order: 2 µM and 0.7 µM.
For `CCc1cn([C@H]2C[C@H](O)[C@@H](CO)O2)c(=O)[nH]c1=O` [EDOXUDINE], in that order: 40 µM and 23 µM.
On to `O=C(O)P(=O)(O)O` [FOSCARNET], for which the ID50 in assay [1] came to 130 µM; in assay [2] it was 120 µM.
`O=C(O)CP(=O)(O)O` [FOSFONET]: in assay [3], the PD50 was 0.67 mM/kg. Further, the ID50 came to 230 µM in assay [1] and 240 µM in assay [2].
As for `O=c1[nH]c(=O)n([C@H]2C[C@H](O)[C@@H](CO)O2)cc1I` [IDOXURIDINE], the results for the ID50 in assay [1] and in assay [2] were 2 µM and 2.3 µM, respectively.
For `Nc1ncnc2c1ncn2[C@@H]1O[C@H](CO)[C@@H](O)[C@@H]1O` [VIDARABINE] the same measures were 11 µM and 75 µM.
